assay: Toxicity liver stage against HepG2, at 10uM; assay type: cell-based; set-up: test concentration 10 uM, cell line HepG2-A16-CD81EGFP; details: human, HepG2-A16-CD81EGFP cells; read-out: INHIBITION
Procedure, shortened: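 Uninfected HepG2-A16-CD81EGFP cells, 3 × 10^3 per well, 1536-well, plated on prespotted compound at 10 μM final, parasite-free screening media added to match infected plates; puromycin 10 μM positive, DMSO 0.5% negative; run in parallel with 48 h PbLuc assay at 37 °C, 5% CO2; viability by CellTiter-Glo luminescence, normalized to controls.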

Question: With `O=C(NCCc1ccncc1)c1cccnc1OCC(F)(F)F` as the molecule, how does the cytotoxicity at 10 µM read?
Answer: The cytotoxicity at 10 µM was 5.03%.

Question: Which cytotoxicity at 10 µM does the source give for `O=C(c1cn(Cc2ccccc2)c2ncccc12)N1CCOCC1` here?
Answer: The cytotoxicity at 10 µM was -0.142%.

Question: With `CCOCC(=O)NCCc1nc(C)cc(C(F)(F)F)n1` as the molecule, how does the cytotoxicity at 10 µM read?
Answer: Its cytotoxicity at 10 µM is -1.21%.

Question: For `COC(CNC(=O)C1CC1)c1ccc(C)s1` (stereo unspecified), which cytotoxicity at 10 µM is on record?
Answer: The cytotoxicity at 10 µM was -3.08%.

Question: Which cytotoxicity at 10 µM does the source give for `CN1C(Cn2cccn2)C[C@@H]2CN(Cc3nccs3)CC[C@@H]21` (stereo partly specified) here?
Answer: The cytotoxicity at 10 µM was 3.8%.

Question: Which cytotoxicity at 10 µM does the source give for `CN1CCc2cc(C(CNS(=O)(=O)c3cccs3)N3CCCC3)ccc21` (stereo unspecified) here?
Answer: Its cytotoxicity at 10 µM is 2.66%.

Question: For `O=C1CC(c2ccncc2)c2c(sc3c2CCCC3)N1` (stereo unspecified), which cytotoxicity at 10 µM is on record?
Answer: The cytotoxicity at 10 µM was 5.57%.

Question: For `O=C(c1cncs1)N1CCc2[nH]nc(Nc3ccccc3)c2C1`, which cytotoxicity at 10 µM is on record?
Answer: The cytotoxicity at 10 µM was 8.26%.

Question: Which cytotoxicity at 10 µM does the source give for `CCN1CCN(Cc2c(C3CCCC3)[nH]c3ncccc23)CC1` here?
Answer: Its cytotoxicity at 10 µM is 13.1%.

Question: For `CN(Cc1ccc(F)cc1)CC1(O)CCN(C(=O)c2cccs2)C1` (stereo unspecified), which cytotoxicity at 10 µM is on record?
Answer: Its cytotoxicity at 10 µM is -12.6%.

Question: Which cytotoxicity at 10 µM does the source give for `Cc1ncoc1C(=O)N1CC[C@@H](O)[C@@H](O)[C@H](N2CCC(F)(F)CC2)C1` here?
Answer: Its cytotoxicity at 10 µM is 2.3%.

Question: Which cytotoxicity at 10 µM does the source give for `Cc1ccccc1-c1cncc(C2CCN(C(=O)CN(C)C)CC2)n1` here?
Answer: Its cytotoxicity at 10 µM is 3.88%.

Question: For `CN1CCCC(Cc2cncc(C(=O)NCC3CC3)c2)C1` (stereo unspecified), which cytotoxicity at 10 µM is on record?
Answer: The cytotoxicity at 10 µM was -3.99%.

Question: With `CNC(=O)c1ccc(Cn2ccnc2S(C)(=O)=O)cc1` as the molecule, how does the cytotoxicity at 10 µM read?
Answer: The cytotoxicity at 10 µM was -3.83%.

Question: For `CC(C)CS(=O)(=O)CC(=O)N(C)Cc1ccc(OC(F)F)cc1`, which cytotoxicity at 10 µM is on record?
Answer: Its cytotoxicity at 10 µM is 1.13%.

Question: With `O=C(c1cc(Cl)cc(Cl)c1)N1CCN(c2nccs2)CC1` as the molecule, how does the cytotoxicity at 10 µM read?
Answer: Its cytotoxicity at 10 µM is -5.69%.

Question: For `COc1cccc2c1OCC(NC(=O)NCc1cccs1)C2` (stereo unspecified), which cytotoxicity at 10 µM is on record?
Answer: The cytotoxicity at 10 µM was -11%.

Question: Which cytotoxicity at 10 µM does the source give for `COCCC1COC2(CCN(C(=O)c3cccn3C)CC2)C1` (stereo unspecified) here?
Answer: The cytotoxicity at 10 µM was -80.7%.

Question: Which cytotoxicity at 10 µM does the source give for `COCCO[C@H]1CCN(C(=O)c2cnccn2)[C@H]1Cc1ccncc1` here?
Answer: The cytotoxicity at 10 µM was -70.3%.

Question: Which cytotoxicity at 10 µM does the source give for `CN1CCN(Cc2ccncc2)Cc2cccnc21` here?
Answer: Its cytotoxicity at 10 µM is -72.7%.

Question: For `COCc1cnc2n1CCN(C(=O)c1ocnc1C)C2C` (stereo unspecified), which cytotoxicity at 10 µM is on record?
Answer: Its cytotoxicity at 10 µM is -1.91%.

Question: For `O=c1cc(Cn2cncn2)nc2n1CCCN(Cc1ccoc1)C2`, which cytotoxicity at 10 µM is on record?
Answer: The cytotoxicity at 10 µM was 3.37%.

Question: For `CC(C)Nc1nc(N2CCOCC2)nc2c1CN(CC(=O)N(C)C)CC2`, which cytotoxicity at 10 µM is on record?
Answer: The cytotoxicity at 10 µM was 7.77%.

Question: Which cytotoxicity at 10 µM does the source give for `O=C(N1CCCC1)N1CCN(CC2CC2)c2ncccc2C1` here?
Answer: Its cytotoxicity at 10 µM is 6.51%.

Question: Which cytotoxicity at 10 µM does the source give for `Fc1cccc(CN2CCO[C@H]3[C@@H](OCc4ccccn4)CC[C@@H]32)c1` here?
Answer: Its cytotoxicity at 10 µM is -0.902%.

Question: Which cytotoxicity at 10 µM does the source give for `c1ccc(SCCN2CCCC(Cn3ccnc3)C2)cc1` (stereo unspecified) here?
Answer: Its cytotoxicity at 10 µM is 2.92%.

Question: For `CCn1ccnc1CN(C)C1CCCN(CCCc2ccccc2)C1` (stereo unspecified), which cytotoxicity at 10 µM is on record?
Answer: The cytotoxicity at 10 µM was 7.35%.

Question: With `CCN(CC)C(=O)[C@@H]1C[C@@H](NC(=O)c2cccn2C2CC2)CN1C` as the molecule, how does the cytotoxicity at 10 µM read?
Answer: The cytotoxicity at 10 µM was -5.94%.

Question: For `COC(C)(C)CNC(=O)C1CCC(=O)N(C2CCCC2)C1` (stereo unspecified), which cytotoxicity at 10 µM is on record?
Answer: Its cytotoxicity at 10 µM is -6.52%.

Question: With `CCN(Cc1noc(CC(C)C)n1)C[C@]1(O)CCCN2CCCC[C@@H]21` as the molecule, how does the cytotoxicity at 10 µM read?
Answer: Its cytotoxicity at 10 µM is -6.91%.

Question: For `Nc1cc(-c2cc[nH]n2)nc(N2CCCC2)n1`, which cytotoxicity at 10 µM is on record?
Answer: The cytotoxicity at 10 µM was 1.56%.

Question: Which cytotoxicity at 10 µM does the source give for `CCOc1ccccc1OCCN(C)Cc1nccn1C` here?
Answer: The cytotoxicity at 10 µM was -3.8%.

Question: Which cytotoxicity at 10 µM does the source give for `CN1CCN(Cc2ccccc2Oc2nccc3occc23)CC1` here?
Answer: Its cytotoxicity at 10 µM is 5.83%.

Question: For `NCC1Cc2cc(-c3nccc(N4CCC(O)CC4)n3)cc(F)c2O1` (stereo unspecified), which cytotoxicity at 10 µM is on record?
Answer: The cytotoxicity at 10 µM was 14.2%.

Question: For `CS(=O)(=O)N1CCC(c2nnc(CN3CCCC3)n2C2CC2)CC1`, which cytotoxicity at 10 µM is on record?
Answer: The cytotoxicity at 10 µM was -6.6%.

Question: Which cytotoxicity at 10 µM does the source give for `Cc1cc2ccccc2n1CCC(=O)NCc1ncc[nH]1` here?
Answer: The cytotoxicity at 10 µM was 4.37%.

Question: With `O=C(CCNc1ncccn1)NCCOc1ccc2c(c1)CCC2` as the molecule, how does the cytotoxicity at 10 µM read?
Answer: The cytotoxicity at 10 µM was -4.54%.

Question: For `Cc1cc(C)n(CC2CN(CCOc3cccc(C#N)c3)CCO2)n1` (stereo unspecified), which cytotoxicity at 10 µM is on record?
Answer: The cytotoxicity at 10 µM was -10.9%.

Question: With `Cc1ccc(-c2cc(CNC(=O)N3CCOC(C)C3)on2)cc1` (stereo unspecified) as the molecule, how does the cytotoxicity at 10 µM read?
Answer: Its cytotoxicity at 10 µM is -6.09%.

Question: Which cytotoxicity at 10 µM does the source give for `Cc1noc(C(C)N2CCN(CCCN3CCCC3=O)CC2)n1` (stereo unspecified) here?
Answer: The cytotoxicity at 10 µM was -2.73%.

Question: For `CN(c1ccc(C(C)(C)C)cc1)S(=O)(=O)c1cc(C(=O)O)cs1`, which cytotoxicity at 10 µM is on record?
Answer: The cytotoxicity at 10 µM was -6.19%.

Question: Which cytotoxicity at 10 µM does the source give for `CC(C)c1cc(NC(=O)CN2CCNC(=O)C2)on1` here?
Answer: The cytotoxicity at 10 µM was -11.6%.

Question: For `O=S(=O)(CCNC1CCc2ncnn2C1)c1ccccc1` (stereo unspecified), which cytotoxicity at 10 µM is on record?
Answer: The cytotoxicity at 10 µM was -5.58%.

Question: Which cytotoxicity at 10 µM does the source give for `O=C(Nc1cccc(CNCc2cccs2)c1)C1CC1` here?
Answer: The cytotoxicity at 10 µM was -8.3%.

Question: For `Cc1cc(CN2C[C@@H]3COC[C@]3(CNC(=O)c3ccco3)C2)no1`, which cytotoxicity at 10 µM is on record?
Answer: The cytotoxicity at 10 µM was -71.1%.

Question: With `CC(C)(C)C(N)C1=NC(=C2N=CN=N2)NO1` (stereo unspecified) as the molecule, how does the cytotoxicity at 10 µM read?
Answer: Its cytotoxicity at 10 µM is -16.9%.
